Assay results as given in ChEMBL document CHEMBL1153876, “Synthesis of some N-substituted nitroimidazole derivatives as potential antioxidant and antifungal agents” (2009).
Converted amounts (≈) assume the structure as drawn.

Columns and labels:
[1] = Antioxidant activity assessed as inhibition of Fe2+-induced lipid peroxidation after 15 to 60 mins by TBARS assay relative to control; type: functional; parameters: concentration or dose not given beside the values
Method in brief: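 Substrate: egg yolk lipoprotein suspension, made by homogenising yolk with an equal volume of phosphate buffer pH 7.4. Compounds were added as 10^-3 mol/mL solution, with 0.7% FeSO4·7H2O to start non-enzymatic peroxidation, at 37 °C. Controls were Fe only and a blank with neither Fe nor compound; tocopheryl acetate was the reference. The supernatant was heated with acidic thiobarbituric acid at 95 °C for 1 h, extracted into n-butanol–pyridine 15:1, and read by optical density.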

Sydowia polyspora = assay: Antifungal activity against Sclerophoma pityophila after 12 days; type: functional; settings: for EC50: Sydowia polyspora, 288 h, read-out: ED50 (the source's name)
Method in brief: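 Agar dilution on S. pityophila S 231: nine concentrations in geometric progression, 25 to 5000 ppm, in malt agar (1.5% agar, 4% malt extract), 90 mm dishes, three replicate plates each. Centrally inoculated with 5-mm disc from submargin of 10-day-old culture; 22 ± 1 °C, dark, up to 12 days. Growth rate versus compound-free plates gives ED50/ED100; non-growing inocula transferred to fresh agar to assess viability (LD).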

| Structure (SMILES) | Activity [1] | ED100 (Sydowia polyspora) | LD (Sydowia polyspora) | EC50 (Sydowia polyspora) |
| --- | --- | --- | --- | --- |
| Cc1nc(N2CCN(C)CC2)c([N+](=O)[O-])n1CC(=O)c1ccccc1 | 13% |  |  |  |
| Cc1ccccc1Nc1nc(C)n(CC(=O)c2ccccc2)c1[N+](=O)[O-] | -354% |  |  |  |
| O=C(Cn1cnc(N2CCOCC2)c1[N+](=O)[O-])c1ccccc1 | 56.3% | <25 ppm | <5000 ppm | < 25 µg/mL |
| Cc1ccccc1Nc1ncn(CC(=O)c2ccc(Cl)cc2)c1[N+](=O)[O-] | -35.3% |  |  |  |
| Cc1nc([N+](=O)[O-])c([N+](=O)[O-])n1CC(=O)c1ccc(Cl)cc1 | 57.6% | >5000 ppm | <5000 ppm | 500 µg/mL (≈ 1540 µM) |
| Cc1nc(N2CCCC2)c([N+](=O)[O-])n1CC(=O)c1ccccc1 | 45.2% |  |  |  |
| O=C(Cn1cnc(N2CCOCC2)c1[N+](=O)[O-])c1ccc(Cl)cc1 | 21% |  |  |  |
| O=C(Cn1cnc([N+](=O)[O-])c1[N+](=O)[O-])c1ccccc1 | 34.5% |  |  |  |
| CC(=O)Cn1c(C)nc(Nc2ccccc2)c1[N+](=O)[O-] | 15.1% |  |  |  |
| Cc1nc(N2CCOCC2)c([N+](=O)[O-])n1CC(=O)c1ccccc1 | 39.9% |  |  |  |
| Cc1nc(N2CCCCC2)c([N+](=O)[O-])n1CC(=O)c1ccccc1 | 48.6% | >5000 ppm | <5000 ppm | > 5000 µg/mL |
| Cc1nc(N2CCN(C)CC2)c([N+](=O)[O-])n1CC(=O)c1ccc(Cl)cc1 | 37.1% |  |  |  |
| CC(=O)Oc1c(C)c(C)c2c(c1C)CCC(C)(CCC[C@H](C)CCC[C@H](C)CCCC(C)C)O2 (some centres not stated) | 17.8% |  |  |  |
| Cc1nc(N2CCOCC2)c([N+](=O)[O-])n1CC(=O)c1ccc(Cl)cc1 | 30.1% |  |  |  |
| Cc1nc(N2CCCCC2)c([N+](=O)[O-])n1CC(=O)c1ccc(Cl)cc1 | 36.9% | <25 ppm | <5000 ppm | < 25 µg/mL |
| CN1CCN(c2ncn(CC(O)CCl)c2[N+](=O)[O-])CC1 (configuration not stated) | 39.1% |  |  |  |
| Cc1ccccc1Nc1nc(C)n(CC(=O)c2ccc(Cl)cc2)c1[N+](=O)[O-] | 12.2% |  |  |  |
| Cc1ccccc1Nc1ncn(CC(=O)c2ccccc2)c1[N+](=O)[O-] | 1.2% |  |  |  |
| O=C(Cn1cnc(N2CCCC2)c1[N+](=O)[O-])c1ccccc1 | 44.2% |  |  |  |
| Cc1nc(N2CCCC2)c([N+](=O)[O-])n1CC(=O)c1ccc(Cl)cc1 | 20.8% | >5000 ppm | <5000 ppm | > 5000 µg/mL |
| O=C(Cn1cnc([N+](=O)[O-])c1[N+](=O)[O-])c1ccc(Cl)cc1 | 60% | >5000 ppm | <5000 ppm | 1000 µg/mL (≈ 3220 µM) |
| Cc1nc([N+](=O)[O-])c([N+](=O)[O-])n1CC(=O)c1ccccc1 | 26.4% |  |  |  |
| O=[N+]([O-])c1c(N2CCOCC2)ncn1CC(O)CCl (configuration not stated) | 51.6% |  |  |  |
| CC(=O)Cn1c(C)nc(N2CCOCC2)c1[N+](=O)[O-] | 23.1% |  |  |  |
